The values that follow come from ChEMBL document CHEMBL4130386, “Notch Inhibitors from Calotropis gigantea That Induce Neuronal Differentiation of Neural Stem Cells” (J Nat Prod, 2017).

Each structure is given as a SMILES string. The source made the active and inactive calls. The rule behind the calls is not given here.

The target of assay [1] is Neurogenic locus notch homolog protein 1 (Homo sapiens) (UniProt P46531). Description: Inhibition of doxycycline-induced recombinant mouse N-terminal FLAG-tagged Notch1 (1704 to 2531 residues) activation expressed in human LS174T cells assessed as reduction in Hes1 level at 0.1 to 1 uM after 12 hrs by Western blot analysis. It is filed as cell-based. The procedure, abridged: (§1)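 LS174T Notch cells (Tet-On LS174T, N-terminally FLAG-tagged mouse Notch1(1704-2531), stable 12×RBP-J luciferase reporter) seeded 1 × 10^6 cells per 6 cm dish for 12 h at 37 °C. Dox 50 ng/mL for 12 h, then fresh medium with compound for 12 h. Whole-cell lysates, SDS-PAGE, PVDF, ECL detection. Anti-Flag used for the Notch1 fragment; β-actin internal control.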
Chain of Neurogenic locus notch homolog protein 1 (Homo sapiens) (P46531 whole entry, the tested form may be a part): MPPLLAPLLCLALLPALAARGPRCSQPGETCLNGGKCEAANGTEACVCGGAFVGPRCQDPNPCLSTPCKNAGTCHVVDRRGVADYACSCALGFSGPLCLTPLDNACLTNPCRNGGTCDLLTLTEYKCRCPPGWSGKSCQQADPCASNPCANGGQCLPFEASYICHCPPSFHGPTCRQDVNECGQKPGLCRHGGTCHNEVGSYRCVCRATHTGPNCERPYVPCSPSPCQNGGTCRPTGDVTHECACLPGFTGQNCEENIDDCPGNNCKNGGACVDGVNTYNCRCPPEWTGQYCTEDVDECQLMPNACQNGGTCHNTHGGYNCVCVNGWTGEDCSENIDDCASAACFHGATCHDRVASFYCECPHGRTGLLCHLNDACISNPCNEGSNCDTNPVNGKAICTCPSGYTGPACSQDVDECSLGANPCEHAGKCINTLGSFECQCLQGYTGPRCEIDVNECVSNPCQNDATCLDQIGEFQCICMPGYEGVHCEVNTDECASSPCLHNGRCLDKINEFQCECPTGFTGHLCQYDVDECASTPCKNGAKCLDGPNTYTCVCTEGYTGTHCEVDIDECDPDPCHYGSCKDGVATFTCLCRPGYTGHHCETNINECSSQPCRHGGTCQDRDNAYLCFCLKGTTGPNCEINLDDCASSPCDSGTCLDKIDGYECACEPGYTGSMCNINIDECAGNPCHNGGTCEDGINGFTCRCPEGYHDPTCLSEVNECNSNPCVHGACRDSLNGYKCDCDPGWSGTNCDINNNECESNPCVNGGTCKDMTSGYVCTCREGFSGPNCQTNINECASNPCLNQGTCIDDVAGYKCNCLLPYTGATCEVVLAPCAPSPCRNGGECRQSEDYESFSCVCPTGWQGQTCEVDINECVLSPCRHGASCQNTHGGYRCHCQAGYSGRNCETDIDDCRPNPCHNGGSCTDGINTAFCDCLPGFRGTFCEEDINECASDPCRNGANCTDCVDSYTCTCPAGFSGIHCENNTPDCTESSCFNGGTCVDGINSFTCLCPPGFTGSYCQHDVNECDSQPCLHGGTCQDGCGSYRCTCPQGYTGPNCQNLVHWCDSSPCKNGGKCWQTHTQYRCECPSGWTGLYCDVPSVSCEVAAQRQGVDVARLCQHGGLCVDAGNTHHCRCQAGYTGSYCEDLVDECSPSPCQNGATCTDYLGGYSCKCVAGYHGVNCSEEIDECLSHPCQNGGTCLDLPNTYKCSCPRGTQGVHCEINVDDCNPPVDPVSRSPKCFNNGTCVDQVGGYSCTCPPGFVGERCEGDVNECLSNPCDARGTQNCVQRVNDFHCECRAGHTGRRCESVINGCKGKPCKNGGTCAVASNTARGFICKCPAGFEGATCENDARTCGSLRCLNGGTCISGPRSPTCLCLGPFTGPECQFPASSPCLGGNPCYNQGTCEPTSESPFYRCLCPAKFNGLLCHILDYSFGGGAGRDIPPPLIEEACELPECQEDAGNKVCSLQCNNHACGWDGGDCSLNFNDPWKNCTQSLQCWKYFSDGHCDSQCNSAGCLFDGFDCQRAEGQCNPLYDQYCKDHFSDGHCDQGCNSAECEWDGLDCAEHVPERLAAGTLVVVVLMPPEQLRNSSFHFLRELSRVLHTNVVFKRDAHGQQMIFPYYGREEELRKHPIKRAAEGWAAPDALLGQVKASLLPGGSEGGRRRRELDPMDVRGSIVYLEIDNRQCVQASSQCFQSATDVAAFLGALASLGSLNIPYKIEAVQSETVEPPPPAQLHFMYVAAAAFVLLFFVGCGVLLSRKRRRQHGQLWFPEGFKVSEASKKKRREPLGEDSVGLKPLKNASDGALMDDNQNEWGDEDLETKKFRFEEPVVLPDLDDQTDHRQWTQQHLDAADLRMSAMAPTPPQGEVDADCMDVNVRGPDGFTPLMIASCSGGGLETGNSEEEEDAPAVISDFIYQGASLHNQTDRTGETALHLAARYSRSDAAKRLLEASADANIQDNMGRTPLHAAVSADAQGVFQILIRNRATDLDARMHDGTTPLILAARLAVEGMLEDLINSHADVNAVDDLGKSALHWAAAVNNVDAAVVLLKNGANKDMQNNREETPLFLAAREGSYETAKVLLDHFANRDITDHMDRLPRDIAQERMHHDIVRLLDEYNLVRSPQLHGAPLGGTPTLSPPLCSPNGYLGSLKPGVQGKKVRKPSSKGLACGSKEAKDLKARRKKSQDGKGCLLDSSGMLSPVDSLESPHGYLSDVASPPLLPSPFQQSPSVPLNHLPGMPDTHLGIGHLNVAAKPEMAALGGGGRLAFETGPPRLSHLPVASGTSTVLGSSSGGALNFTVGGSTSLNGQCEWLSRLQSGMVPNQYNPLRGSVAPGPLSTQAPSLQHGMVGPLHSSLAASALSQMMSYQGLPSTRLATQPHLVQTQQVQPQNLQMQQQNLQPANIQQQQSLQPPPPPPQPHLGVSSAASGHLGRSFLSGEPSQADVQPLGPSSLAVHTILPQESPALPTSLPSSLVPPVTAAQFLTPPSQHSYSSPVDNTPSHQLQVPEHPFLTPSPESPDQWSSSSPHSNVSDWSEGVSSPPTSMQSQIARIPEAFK
A general note: Immunoblotting shows a protein as a band on a membrane.

Assay [2] has as its target Neurogenic locus notch homolog protein 1 (Mus musculus) (UniProt Q01705). Description: Inhibition of recombinant mouse Notch1-RAMIC expressed in MEB5 cells harboring TP1 assessed as luciferase activity at 10 uM after 12 hrs by Dual-Glo luciferase assay (reference value: 0.258). It counts as cell-based.
Assay [3] has as its target Neurogenic locus notch homolog protein 1 (Homo sapiens) (UniProt P46531). The assay can be described thus: Inhibition of doxycycline-induced recombinant mouse N-terminal FLAG-tagged Notch1 (1704 to 2531 residues) activation expressed in human LS174T cells assessed as reduction in Hes5 level at 0.1 to 1 uM after 12 hrs by Western blot analysis. It is filed as cell-based. The procedure, abridged: as §1

For assay [4], the system named is MEB5. The assay can be described thus: Induction of neuronal differentiation in mouse MEB5 cells assessed as reduction in astrocytes at 10 uM after 4 days by GFAP staining based immunofluorescence analysis. It is filed as functional, cell-based. An outline of the steps:
(§2)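 MEB5 mouse neurospheres were chemically dissociated and seeded at 2 × 10^6 cells/well on coverslips coated with poly-L-lysine and fibronectin/laminin. After 12 h in proliferation medium, cells were washed with NeuroCult basal medium and treated for 4 days in differentiation medium. They were then fixed in 4% paraformaldehyde and immunostained for Tuj-1 (neurons) and GFAP (astrocytes), with TO-PRO-3 nuclear counterstain. Confocal imaging used four fields per well and three wells per condition, covering over 4000 cells and 670 neurites per sample.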

The target in assay [5] is Neurogenic locus notch homolog protein 1 (Mus musculus) (UniProt Q01705). The assay can be described thus: Inhibition of recombinant mouse Notch1-RAMIC expressed in MEB5 cells assessed as reduction in doxycycline-induced NICD expression at 10 uM after 12 hrs by Western blot analysis. It counts as cell-based. An outline of the steps: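 Dissociated MEB5 cells were seeded at 2 × 10^6 cells/well in 6 cm dishes coated with poly-L-lysine and fibronectin/laminin. After 12 h in proliferation medium, cells were washed with serum-free NeuroCult basal medium and treated in differentiation medium with 10 μM for 12 h. Whole-cell lysates were run on SDS-PAGE and immunoblotted for NICD, with ECL detection.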
Chain of Neurogenic locus notch homolog protein 1 (Mus musculus) (Q01705 whole entry, the tested form may be a part): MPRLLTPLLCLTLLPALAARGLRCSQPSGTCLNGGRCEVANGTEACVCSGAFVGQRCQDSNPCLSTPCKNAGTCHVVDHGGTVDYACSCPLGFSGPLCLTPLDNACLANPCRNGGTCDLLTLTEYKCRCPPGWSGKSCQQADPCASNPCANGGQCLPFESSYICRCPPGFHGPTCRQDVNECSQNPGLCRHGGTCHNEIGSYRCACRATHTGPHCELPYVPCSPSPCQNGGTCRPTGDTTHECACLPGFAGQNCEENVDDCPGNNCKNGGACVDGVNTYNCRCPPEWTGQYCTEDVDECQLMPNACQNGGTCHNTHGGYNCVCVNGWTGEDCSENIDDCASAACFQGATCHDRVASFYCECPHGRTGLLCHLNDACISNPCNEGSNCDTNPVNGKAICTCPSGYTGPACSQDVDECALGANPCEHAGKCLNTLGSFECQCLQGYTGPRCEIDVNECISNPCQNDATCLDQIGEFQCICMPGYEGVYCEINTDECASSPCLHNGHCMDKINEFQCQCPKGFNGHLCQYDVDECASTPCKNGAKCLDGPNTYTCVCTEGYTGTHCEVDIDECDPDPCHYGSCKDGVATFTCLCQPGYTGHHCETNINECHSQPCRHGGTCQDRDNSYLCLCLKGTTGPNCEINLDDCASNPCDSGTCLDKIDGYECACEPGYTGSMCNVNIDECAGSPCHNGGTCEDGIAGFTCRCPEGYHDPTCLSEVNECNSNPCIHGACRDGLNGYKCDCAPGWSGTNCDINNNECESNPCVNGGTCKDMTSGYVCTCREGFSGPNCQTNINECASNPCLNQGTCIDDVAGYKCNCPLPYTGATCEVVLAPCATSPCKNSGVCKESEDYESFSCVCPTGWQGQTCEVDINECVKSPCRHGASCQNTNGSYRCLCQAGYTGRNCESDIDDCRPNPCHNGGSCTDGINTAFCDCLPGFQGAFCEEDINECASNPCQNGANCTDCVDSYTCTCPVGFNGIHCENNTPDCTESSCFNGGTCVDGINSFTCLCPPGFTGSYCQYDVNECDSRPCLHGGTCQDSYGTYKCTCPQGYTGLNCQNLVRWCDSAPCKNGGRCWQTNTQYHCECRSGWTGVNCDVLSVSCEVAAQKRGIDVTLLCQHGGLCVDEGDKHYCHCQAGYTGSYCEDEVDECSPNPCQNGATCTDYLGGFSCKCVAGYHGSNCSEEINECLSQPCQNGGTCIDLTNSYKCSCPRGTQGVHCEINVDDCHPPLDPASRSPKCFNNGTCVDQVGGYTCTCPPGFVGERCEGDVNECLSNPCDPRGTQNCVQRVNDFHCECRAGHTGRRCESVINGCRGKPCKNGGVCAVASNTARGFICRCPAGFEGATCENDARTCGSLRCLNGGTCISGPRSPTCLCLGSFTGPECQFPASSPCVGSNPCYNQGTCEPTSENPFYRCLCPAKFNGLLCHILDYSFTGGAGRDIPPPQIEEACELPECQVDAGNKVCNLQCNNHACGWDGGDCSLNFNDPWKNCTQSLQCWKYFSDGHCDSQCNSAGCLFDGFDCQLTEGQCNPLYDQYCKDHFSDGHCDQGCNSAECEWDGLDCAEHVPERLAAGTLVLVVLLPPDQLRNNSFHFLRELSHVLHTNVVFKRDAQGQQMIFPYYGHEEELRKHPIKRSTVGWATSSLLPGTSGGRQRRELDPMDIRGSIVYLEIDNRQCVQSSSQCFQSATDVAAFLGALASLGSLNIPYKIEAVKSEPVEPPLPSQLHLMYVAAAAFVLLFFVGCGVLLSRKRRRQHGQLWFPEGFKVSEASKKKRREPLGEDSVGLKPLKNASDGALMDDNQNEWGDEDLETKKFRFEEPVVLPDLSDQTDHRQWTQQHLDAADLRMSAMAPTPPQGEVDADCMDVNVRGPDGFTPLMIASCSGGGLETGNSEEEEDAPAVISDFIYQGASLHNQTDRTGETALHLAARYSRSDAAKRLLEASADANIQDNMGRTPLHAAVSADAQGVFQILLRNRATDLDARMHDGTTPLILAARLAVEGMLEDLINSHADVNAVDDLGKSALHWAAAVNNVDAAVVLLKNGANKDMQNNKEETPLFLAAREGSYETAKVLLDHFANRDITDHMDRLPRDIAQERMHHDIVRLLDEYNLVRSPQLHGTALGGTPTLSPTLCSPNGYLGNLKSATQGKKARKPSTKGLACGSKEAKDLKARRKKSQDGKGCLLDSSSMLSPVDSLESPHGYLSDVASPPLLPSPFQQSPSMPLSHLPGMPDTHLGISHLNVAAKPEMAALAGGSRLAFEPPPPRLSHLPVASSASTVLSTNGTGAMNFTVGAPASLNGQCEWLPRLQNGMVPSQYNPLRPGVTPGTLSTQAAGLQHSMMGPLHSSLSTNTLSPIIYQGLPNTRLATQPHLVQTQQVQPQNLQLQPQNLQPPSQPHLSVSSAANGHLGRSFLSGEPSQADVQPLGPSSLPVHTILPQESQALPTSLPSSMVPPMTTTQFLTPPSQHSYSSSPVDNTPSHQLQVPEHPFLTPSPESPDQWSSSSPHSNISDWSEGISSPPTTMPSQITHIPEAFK

Assay [6] relates to MEB5. The assay can be described thus: Induction of neuronal differentiation in mouse MEB5 cells assessed as neurite length at 10 uM after 4 days by Tuj1 staining based immunofluorescence analysis (reference value: 14.3 micrometer). It is filed as functional. An outline of the steps:
as §2

Assay [7] has as its system MEB5. The assay can be described thus: Induction of neuronal differentiation in mouse MEB5 cells assessed as increase in neurite extension length at 10 uM after 4 days by Tuj1 staining based immunofluorescence analysis relative to control. It is filed as functional. An outline of the steps:
as §2

For assay [8], the system named is MEB5. Description: Induction of neuronal differentiation in mouse MEB5 cells assessed as number of neurons at 10 uM after 4 days by Tuj1 staining based immunofluorescence analysis (reference value: 13.3 %). It counts as functional. The procedure, abridged:
as §2

Assay [9] is described as follows: Inhibition of recombinant mouse N-terminal FLAG-tagged Notch1 (1704 to 2531 residues) expressed in human LS174T cells assessed as reduction in doxycycline-induced NICD expression after 12 hrs by Bright-Glo luciferase reporter gene assay. It is filed as cell-based. The procedure, abridged: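 LS174T Notch cells seeded 2 × 10^4 cells/well, 12 h at 37 °C. Dox 50 ng/mL for 12 h, then Dox-free medium with samples for 12 h at 37 °C in 0.1% DMSO. Luciferase read with Bright-Glo. Viability measured in parallel by fluorometric microculture cytotoxicity assay. SD, n = 3.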

Assay [10] deals with Gamma-secretase (Homo sapiens) (UniProt Q96BI3+Q9NZ42+Q8WW43+P49768+Q92542+P49810). The assay can be described thus: Effect on gamma-secretase activity in human LS174T cells harboring mouse N-terminal FLAG-tagged Notch1 (1704 to 2531 residues) after 12 hrs by Western blot analysis. It counts as cell-based.
Assay [11] has as its target Neurogenic locus notch homolog protein 1 (Mus musculus) (UniProt Q01705). Description: Inhibition of Notch1 in mouse MEB5 cells assessed as reduction in NICD expression at 1 uM after 24 hrs by Western blot analysis. It is filed as cell-based. An outline of the steps: (§3)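 MEB5 mouse neural stem cells dissociated and seeded on poly-L-lysine and fibronectin/laminin-coated 6 cm dishes in proliferation medium for 12 h. Washed with NeuroCult basal medium, then compound given in differentiation medium for 24 h. Lysates analysed by Western blot (SDS-PAGE, PVDF, ECL); γ-secretase antibody sampler kit used for γ-secretase components.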

In a further assay the test system is LS174T. Description: Effect on Notch1 (1704 to 2531 residues) expression in human LS174T cells at 0.001 to 10 uM after 12 hrs by Western blot analysis. It counts as functional, cell-based. The procedure, abridged:
as §1

Assay [12] deals with MEB5. The assay can be described thus: Induction of neuronal differentiation in mouse MEB5 cells assessed as increase in neurite extension length at 1 uM after 4 days by Tuj1 staining based immunofluorescence analysis relative to control. It counts as functional.
For assay [13], the system named is MEB5. The assay can be described thus: Induction of neuronal differentiation in mouse MEB5 cells assessed as number of neurons at 1 uM after 4 days by Tuj1 staining based immunofluorescence analysis (reference value: 13.3 %). It counts as functional.
The test system of assay [14] is MEB5. Description: Effect on gamma-secretase activity in mouse MEB5 cells assessed as nicastrin expression at 1 uM after 24 hrs by Western blot analysis. It counts as cell-based. The procedure, abridged:
as §3

The subject of assay [15] is MEB5. Description: Induction of neuronal differentiation in mouse MEB5 cells assessed as reduction in astrocytes at 1 uM after 4 days by GFAP staining based immunofluorescence analysis. It counts as functional, cell-based.
Assay [16] concerns the target Neurogenic locus notch homolog protein 1 (Mus musculus) (UniProt Q01705). The assay can be described thus: Inhibition of Notch1 in mouse MEB5 cells assessed as reduction in NICD expression at 1 uM after 24 hrs in presence of proteasome inhibitor MG132 by Western blot analysis. It counts as cell-based.
Assay [17] concerns MEB5. The assay can be described thus: Inhibition of Wnt signaling in mouse MEB5 cells assessed as reduction in beta-catenin level up to 1 uM after 12 to 24 hrs by Western blot analysis. It is filed as cell-based.
Assay [18] concerns the target Neurogenic locus notch homolog protein 1 (Mus musculus) (UniProt Q01705). Description: Inhibition of Notch1 in mouse MEB5 cells assessed as reduction in Hes5 expression at 1 uM after 24 hrs by Western blot analysis. It counts as cell-based. The procedure, abridged:
as §3

Assay [19] relates to MEB5. Description: Induction of neuronal differentiation in mouse MEB5 cells assessed as neurite length at 1 uM after 4 days by Tuj1 staining based immunofluorescence analysis (reference value: 14.3 micrometer). It is filed as functional.
Assay [20] concerns MEB5. Description: Effect on gamma-secretase activity in mouse MEB5 cells assessed as PS2 expression at 1 uM after 24 hrs by Western blot analysis. It counts as cell-based. The procedure, abridged:
as §3

Assay [21] deals with MEB5. Description: Effect on gamma-secretase activity in mouse MEB5 cells assessed as PEN2 expression at 1 uM after 24 hrs by Western blot analysis. It is filed as cell-based. An outline of the steps: as §3
The test system of assay [22] is MEB5. The assay can be described thus: Effect on gamma-secretase activity in mouse MEB5 cells assessed as PS1 expression at 1 uM after 24 hrs by Western blot analysis. It is filed as cell-based. The procedure, abridged:
as §3

Assay [23] addresses Neurogenic locus notch homolog protein 1 (Mus musculus) (UniProt Q01705). The assay can be described thus: Inhibition of Notch1 in mouse MEB5 cells assessed as reduction in Hes1 expression at 1 uM after 24 hrs by Western blot analysis. It is filed as cell-based. An outline of the steps:
as §3

Regarding `C[C@H](NC(=O)Cc1cc(F)cc(F)c1)C(=O)N[C@H](C(=O)OC(C)(C)C)c1ccccc1`, the inhibition result in assay [1], in [3] and in assay [5] was “Active” throughout. The Activity in assay [2] amounted to 0.004; in the assay on MEB5 [6] it was 20.5 um; with MEB5 [7] it was 43%; with MEB5 [8], 19.7%. The result in the assay on MEB5 [4] was Active.

Consider `CC(=O)O[C@H]1C[C@@H](C)O[C@H]2O[C@@H]3C[C@@H]4CC[C@@H]5[C@H](CC[C@]6(C)[C@@H](C7=CC(=O)OC7)CC[C@]56O)[C@@]4(C=O)C[C@H]3O[C@]21O`, for which, in assay [9], the inhibition entry is “Dose-dependent effect”. Moreover, in assay [10], the outcome was inactive.

On to `COC(=O)[C@@]1(O)C[C@@H](C)O[C@H]1O[C@@H]1C[C@@H]2CC[C@@H]3[C@H](CC[C@]4(C)[C@@H](C5=CC(=O)OC5)[C@H](O)C[C@]34O)[C@@]2(C=O)C[C@H]1O`, for which the inhibition entry in assay [9] was “Dose-dependent effect”.

As for `C[C@@H]1CC(=O)[C@]2(O)O[C@@H]3C[C@@]4(C=O)[C@@H](CC[C@@H]5[C@@H]4CC[C@]4(C)[C@@H](C6=CC(=O)OC6)CC[C@]54O)C[C@H]3O[C@@H]2O1`, in [9], the inhibition result was “Dose-dependent effect”.

As for `C[C@@H]1C[C@@]2(N=CCS2)[C@]2(O)O[C@@H]3C[C@@]4(C=O)[C@@H](CC[C@@H]5[C@@H]4CC[C@]4(C)[C@@H](C6=CC(=O)OC6)[C@H](O)C[C@]54O)C[C@H]3O[C@@H]2O1`, the inhibition entry in assay [9] was “Dose-dependent effect”.

Regarding `C[C@@H]1C[C@@]2(NC(=O)CS2)[C@]2(O)O[C@@H]3C[C@@]4(C=O)[C@@H](CC[C@@H]5[C@@H]4CC[C@]4(C)[C@@H](C6=CC(=O)OC6)CC[C@]54O)C[C@H]3O[C@@H]2O1`, in [9], the inhibition result is “Dose-dependent effect”.

Regarding `C[C@@H]1C[C@@]2(NCCS2)[C@]2(O)O[C@@H]3C[C@@]4(C=O)[C@@H](CC[C@@H]5[C@@H]4CC[C@]4(C)[C@@H](C6=CC(=O)OC6)CC[C@]54O)C[C@H]3O[C@@H]2O1`, the inhibition entry in assay [9] was “Dose-dependent effect”.

`C[C@@H]1C[C@H](O)[C@]2(O)O[C@@H]3C[C@@]4(C=O)[C@@H](CC[C@@H]5[C@@H]4CC[C@]4(C)[C@@H](C6=CC(=O)OC6)CC[C@]54O)C[C@H]3O[C@@H]2O1`: the inhibition result in assay [9] is “Dose-dependent effect”. In addition, the outcome in assay [10] was inactive.

In the case of `C[C@@H]1C[C@@]2(N=CCS2)[C@]2(O)O[C@@H]3C[C@@]4(C=O)[C@@H](CC[C@@H]5[C@@H]4CC[C@]4(C)[C@@H](C6=CC(=O)OC6)CC[C@]54O)C[C@H]3O[C@@H]2O1` [USCHARIN], in [9], the inhibition result is “Dose-dependent effect”. For the same compound, the inhibition result in assay [1], in assay [11], in assay [3], in assay [18] and in [23] was “Active” each time. Moreover, the outcome (in the assay on LS174T; with MEB5 [14]; in assay [10]; in the assay with MEB5 [20]; in the assay on MEB5 [21]; in the assay on MEB5 [22]) was inactive. In addition, the figures for the Activity with MEB5 [12], in the assay on MEB5 [13] and in the assay on MEB5 [19] were 36%, 20.8% and 19.5 um, respectively. For the same compound, the outcome in the assay on MEB5 [15] was Active. The inhibition entry (in assay [16]; in the assay on MEB5 [17]) was “inactive” in each case.
